Consider two compounds from ChEMBL document CHEMBL1122788, “Quantitative relationships between alpha-adrenergic activity and binding affinity of alpha-adrenoceptor agonists and antagonists” (J Med Chem, 1984).

The target of assay [1] is T1, Adrenergic receptor alpha-1 (Rattus norvegicus, UniProt P15823+P23944+P43140).
T1 sequence (P15823 whole entry): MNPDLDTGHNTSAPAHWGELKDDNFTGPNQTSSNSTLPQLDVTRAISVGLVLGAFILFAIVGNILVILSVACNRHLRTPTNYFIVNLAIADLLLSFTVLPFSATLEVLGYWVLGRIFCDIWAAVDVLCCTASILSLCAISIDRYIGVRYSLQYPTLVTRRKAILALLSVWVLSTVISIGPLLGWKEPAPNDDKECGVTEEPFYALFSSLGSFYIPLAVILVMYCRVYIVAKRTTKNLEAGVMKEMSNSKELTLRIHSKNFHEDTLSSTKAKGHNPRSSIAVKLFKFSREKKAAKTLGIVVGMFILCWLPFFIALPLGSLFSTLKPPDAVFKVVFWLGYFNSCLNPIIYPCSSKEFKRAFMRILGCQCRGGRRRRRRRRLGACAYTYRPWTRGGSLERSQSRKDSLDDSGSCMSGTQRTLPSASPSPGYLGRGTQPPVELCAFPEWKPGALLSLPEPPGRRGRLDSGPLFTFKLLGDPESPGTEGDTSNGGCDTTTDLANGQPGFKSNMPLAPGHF
T1 sequence (P23944 whole entry): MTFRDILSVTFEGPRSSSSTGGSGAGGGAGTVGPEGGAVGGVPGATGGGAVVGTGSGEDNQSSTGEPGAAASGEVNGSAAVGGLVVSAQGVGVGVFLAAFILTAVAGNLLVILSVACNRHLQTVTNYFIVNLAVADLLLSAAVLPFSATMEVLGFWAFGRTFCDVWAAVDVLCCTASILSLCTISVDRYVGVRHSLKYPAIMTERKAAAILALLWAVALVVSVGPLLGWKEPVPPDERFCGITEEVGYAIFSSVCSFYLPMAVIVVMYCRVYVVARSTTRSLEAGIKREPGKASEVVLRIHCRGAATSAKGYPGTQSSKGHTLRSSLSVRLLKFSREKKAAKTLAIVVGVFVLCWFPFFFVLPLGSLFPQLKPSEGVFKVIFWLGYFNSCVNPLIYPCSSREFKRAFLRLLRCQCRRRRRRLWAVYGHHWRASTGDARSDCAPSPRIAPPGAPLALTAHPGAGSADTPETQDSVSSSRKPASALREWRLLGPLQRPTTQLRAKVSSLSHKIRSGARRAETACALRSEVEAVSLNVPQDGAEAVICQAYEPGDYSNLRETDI
T1 sequence (P43140 whole entry): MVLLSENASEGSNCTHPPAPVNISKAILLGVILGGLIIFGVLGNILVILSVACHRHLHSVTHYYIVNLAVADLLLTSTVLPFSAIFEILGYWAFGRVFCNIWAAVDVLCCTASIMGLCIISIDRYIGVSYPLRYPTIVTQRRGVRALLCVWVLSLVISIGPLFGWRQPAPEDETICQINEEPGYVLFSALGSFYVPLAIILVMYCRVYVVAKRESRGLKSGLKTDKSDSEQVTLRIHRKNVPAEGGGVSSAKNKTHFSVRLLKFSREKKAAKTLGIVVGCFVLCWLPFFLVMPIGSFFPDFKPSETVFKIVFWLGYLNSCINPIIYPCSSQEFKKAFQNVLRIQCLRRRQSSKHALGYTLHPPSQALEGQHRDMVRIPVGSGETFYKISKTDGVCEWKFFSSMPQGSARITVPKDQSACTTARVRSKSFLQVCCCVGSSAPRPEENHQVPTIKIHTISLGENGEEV
Briefly: Antagonist activity against phenylephrine-induced alpha1- adrenoceptor mediated vasoconstriction in pithed normotensive rats. Format: functional.

Assay [2] has as its target T1, Adrenergic receptor alpha-1. Briefly: (§1) Inhibition of specific [3H]-prazosin binding (0.2 nM) to rat brain membranes alpha-1 adrenergic receptor. The assay is classed as cell membranes, Membrane. An outline of the steps: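 Brain membranes were prepared from male Wistar rats (200–250 g, cerebellum removed) in ice-cold 50 mmol/L Tris-HCl, pH 7.7, with two 50000g spins, and used at 1 mg/mL protein (Lowry). […] Bound label was collected by vacuum filtration and counted. IC50 came from log probit analysis.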

For another assay, the species on record is Oryctolagus cuniculus. The assay can be described thus: Index of alpha1/alpha2 adrenoceptor antagonist selectivity at pre and postsynaptic sites in vitro. The assay is classed as functional.
Assay [3] deals with Adrenergic receptor alpha-2 (Homo sapiens) (UniProt P08913+P18825+P18089). The settings on record: Oryctolagus cuniculus.
The target in assay [4] is T1, Adrenergic receptor alpha-1. Briefly: In vivo antagonist activity against (-)-phenylephrine-induced alpha-1 adrenergic receptor mediated vasoconstriction in pithed normotensive rats. Format: functional, organism-based.
Assay [5] has the same target. The description is as §1. The assay is classed as cell membranes, Membrane. An outline of the steps:
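Whole rat brain (minus cerebellum) from male Wistar rats (200–250 g), homogenized in ice-cold 50 mM Tris-HCl pH 7.7 and washed twice at 50000g. Bound ligand was collected by filtration and counted. IC50 was derived by log-probit analysis.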
The source holds these as a separate data set.

By pA2 is commonly meant a measure of antagonist potency on a negative log scale. As a reminder, the IC50 is the concentration needed to halve the response being measured. Higher therefore signals weaker potency in that assay. Take `C=CCN1Cc2ccccc2-c2ccccc2C1` [AZAPETINE]: the pA2 in assay [1] was 6.09. The compound also had an IC50 in assay [2] of 205 nM. For the same compound, the Selectivity index in the assay listed under Oryctolagus cuniculus was determined as 1.08. This compound also returned a pC30 in assay [3] of 5.89.

The compound `CN1C[C@H](C(=O)N[C@]2(C)O[C@@]3(O)[C@@H]4CCCN4C(=O)[C@H](Cc4ccccc4)N3C2=O)C[C@@H]2c3cccc4[nH]cc(c34)C[C@H]21` [DIHYDROERGOTAMINE] came in with a pA2 in assay [4] of 6.68. Also, in assay [5], the IC50 stood at 27 nM.
